Assay outcomes: PubChem BioAssay, several laboratories
Rin1-Abl PPI inh = human Rin1-Abl interaction inhibition; P00519+Q13671; TR-FRET Rin1/Abl binding, biochemical; inhibition, % at 7.35 µM; 360,000 compounds, 0.4% hits; AID 588664; in the data active means inhibition above about 5%, passing the limit was not always enough
NR1D1 modulator = modulates human Rev-erb alpha binding to DNA; AID 1259318; Rev-erbα–FITC-DNA binding, fluorescence polarization, 90 min; P20393; 370,000 compounds, 0.79% hits; activity, % at 10 µM;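 active means activity above about 14%, limit read from the data; passing the limit was not always enough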;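 further: 0% = DMSO wells with 35 nM protein and 100% = DMSO wells with 750 nM protein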
Target sequence (P20393 whole entry, looked up): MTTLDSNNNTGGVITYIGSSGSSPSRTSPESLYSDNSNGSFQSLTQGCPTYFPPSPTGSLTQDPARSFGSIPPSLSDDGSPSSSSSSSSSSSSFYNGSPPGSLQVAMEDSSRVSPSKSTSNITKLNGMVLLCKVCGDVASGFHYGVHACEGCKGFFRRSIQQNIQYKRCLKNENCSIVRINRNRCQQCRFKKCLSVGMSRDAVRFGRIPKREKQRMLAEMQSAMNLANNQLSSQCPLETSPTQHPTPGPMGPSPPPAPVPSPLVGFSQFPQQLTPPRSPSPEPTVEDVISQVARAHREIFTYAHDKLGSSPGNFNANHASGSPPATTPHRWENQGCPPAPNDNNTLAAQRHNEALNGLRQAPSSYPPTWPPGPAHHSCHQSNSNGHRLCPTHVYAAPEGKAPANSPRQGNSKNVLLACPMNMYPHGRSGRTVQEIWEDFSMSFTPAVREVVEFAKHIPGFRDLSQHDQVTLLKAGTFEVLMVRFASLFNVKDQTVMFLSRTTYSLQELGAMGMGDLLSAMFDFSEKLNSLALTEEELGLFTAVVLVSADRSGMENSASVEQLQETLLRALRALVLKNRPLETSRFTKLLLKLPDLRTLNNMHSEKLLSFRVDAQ
PG9 binder = PG9 antibody binding by small molecule. TR-FRET gp120-PG9 antibody binding. inhibition, % at 6.7 µM. 360,000 compounds, 0.43% hits. AID 624416; in the data active means inhibition above about 8.5%
Tb MetRS inh = Trypanosoma brucei MetRS inhibition; purified T. brucei MetRS, ATP depletion, Kinase-Glo luminescence; inhibition, % at 11.9 µM; 360,000 compounds, 0.4% hits;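 active means inhibition above a per-plate cutoff of the control wells' mean inhibition plus 3 SD, cut at about 5.5% in these data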;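 further: 0% = DMSO wells median and 100% = median of wells with control inhibitor compound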
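Test system: purified T. brucei MetRS enzyme. Also added: ATP, methionine and E. coli bulk tRNA substrates. Compound: 11.9 µM single point. Schedule: 15 min enzyme-compound preincubation, 2 h reaction, 10 min detection, 25 °C. Signal: luciferase luminescence of residual ATP, Kinase-Glo. Evaluation: percent inhibition versus plate control medians. Controls: DMSO wells, low control.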
NR1D1 mod conf = Rev-erb alpha (human) modulation, hit confirmation | 3,000 compounds, 61% hits | Rev-erb alpha FITC-DNA binding, fluorescence polarization, 90 min | activation, % at 25 µM | shares compounds with NR1D1 modulator;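 active means activation at or above a set limit, or at least 3 SD above the negative control mean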;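 further: 0% = 35 nM protein with DMSO and 100% = 750 nM protein high control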
RORg DNA counter = RORgamma DNA-binding activity, dose-response counter-screen; shares compounds with NR1D1 modulator; purified RORgamma protein-FITC-DNA binding, fluorescence polarization; IC50, µM; 910 compounds, 8% hits;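 active means Compounds whose fitted half-maximal concentration for disrupting protein-DNA binding is below 10 micromolar; the record names Rev-erb in its text, so the target is in doubt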
* = called active by the depositor; i = inactive; . = not tested or not shown. A selection: hits, their analogues and other compounds. The true share with any hit is near 1.8%.

SMILES	Rin1-Abl PPI inh	NR1D1 modulator	PG9 binder	Tb MetRS inh	NR1D1 mod conf	others
O=C(CSc1nnc2scc(-c3ccccc3)n12)Nc1nsc(-c2ccccc2)n1	0	44*	.	0	39*	RORg DNA counter=>40
CC(C)Nc1nc(-c2cccnc2)nc(-c2ccccc2)c1C#N	3	23*	0	-1	1
CCOc1ccc(/C(O)=C2/C(=O)C(=O)N(CCCn3ccnc3)C2c2cccs2)cc1Cl (configuration not stated)	-1	48*	8	1	47*
CC(C)c1cc(Br)ccc1OCCN1C(=O)NC(C)(C)C1=O	0	14*	-1	1	1
COc1ccc(-c2cc3ncc(-c4ccccc4)c(N)n3n2)cc1	1	2	0	-1	.
C=CCn1c(SCc2ccc(C(=O)NCCO)cc2)nc2sc(C)c(C)c2c1=O	-2	4	0	-1	.
CCCNC(=O)CS(=O)(=O)Cc1nc(-c2cccc(OC)c2)oc1C	1	-6	-1	-1	.
O=C(O)c1cccc2cc(-c3ccccc3)oc(=O)c12	2	4	0	0	.
C#CCOCCOCCOCCNc1nc(N2CCN(C(=O)CCCCCCCCCCNC(=O)[C@H](CCCCN)n3cc(C[C@@H](C)CC)nn3)CC2)nc(N2CCN(C(=O)CCCCCCCCCCNC(=O)[C@H](CCCN=C(N)N)n3cc(C[C@@H](C)CC)nn3)CC2)n1	11	.	.	0	.
Cc1ccc(-c2csc3nnc(SCC(=O)Nc4nsc(-c5ccccc5)n4)n23)cc1	3	-1	-1	0	.
O=C(NCc1ccccc1)C1C(c2ccc3c(c2)OCO3)=Nc2ccccc2N1C(=O)c1cccc2ccccc12 (configuration not stated)	.	16*	-2	0	6
Cc1cccc2cc(C#N)c(SCC#N)nc12	-4	63*	2	0	53*	RORg DNA counter=>40
N#Cc1ccc(-c2ccc(F)cc2)nc1SCC(=O)Nc1sc2c(c1C#N)CCC2	2	32*	0	0	21*
O=C(NCc1ccccc1)c1ccc(Br)cc1Br	-4	-4	0	1	.
CCOC(=O)c1sc2nc(NC(=O)COc3ccccc3)sc2c1C	0	23*	0	0	14*
Cc1cccc(C)c1NC(=O)C1C(c2ccc3c(c2)OCO3)=Nc2ccccc2N1C(=O)c1cccc2ccccc12 (configuration not stated)	.	29*	-2	0	17*
CS(=O)(=O)c1nc(-c2ccc(Br)cc2)cc(-c2ccccc2)c1C#N	-12	1	2	-1	.
Cc1ccc(Cc2c(-c3ccccc3)nc3c(C)cc(Br)cn23)cc1	.	10	4	-1	.
COC(=O)[C@]12C[C@H](CC(=O)NCCC(C)C)C(=O)N(Cc3ccco3)C1=C[C@H](COCc1ccccc1)O[C@@H]2C	.	-6	.	.	.
N#Cc1ccccc1N1CCN(C(=O)C2CCN(c3ncnc4c3sc3cccc(F)c34)CC2)CC1	.	49*	.	.	34*	RORg DNA counter=>40
CCCCN1/C(=C/c2ccc3ccccc3[n+]2CC)Sc2ccccc21	-22	.	.	0	.
C[C@@H]1C=CCCO[C@]12C(=O)N(CC1CC1)c1cccc(Br)c12	.	13*	1	.	-2
N#Cc1cc2c(nc1SCC(=O)Nc1sc3c(c1C#N)CCC3)CCCC2	-2	3	-1	-1	.
CCCCOc1ccc(C(=O)n2ccc3ccc(-c4ccc5ccn(Cc6cccc(C(=O)OC)c6)c5c4)cc32)cc1	.	37*	.	.	21*
CN(C)c1nc(-c2cccnc2)nc(-c2ccccc2)c1C#N	0	37*	-2	0	29*	RORg DNA counter=>40
SMILES	Rin1-Abl PPI inh	NR1D1 modulator	PG9 binder	Tb MetRS inh	NR1D1 mod conf	others
COc1ccccc1C(=O)COC(=O)Cn1[nH]c(=O)c2ccccc2c1=O	2	22*	0	0	9
C[C@@H]1CC[C@H]2[C@@H](C)C(O)O[C@@H]3OC4(C)CC[C@@H]1[C@]32OO4 (some centres not stated)	.	-3	.	.	.
c1ccc(Nc2nc(-c3ccncc3)nc3ccccc23)cc1	0	30*	-1	0	23*
O=C1OC2(c3ccc(O)cc3Oc3cc(O)ccc32)c2ccccc21	.	691*	.	.	596*
CC(C)C(=O)N1CCC1(C)C(=O)NS(=O)(=O)c1cccs1 (configuration not stated)	-1	-12	1	0	.
COC(=O)c1c(NC(=S)NNS(=O)(=O)c2ccc(OC)cc2OC)sc2c1CCCCCC2	0	32*	1	0	12
N#Cc1ccc(Oc2ccc(-c3nc4ccccc4nc3-c3ccccc3)cc2)cc1C#N	1	23*	2	-2	38*	RORg DNA counter=>40
O=C1c2ccccc2NC(c2ccc(Cl)cc2Cl)N1O (configuration not stated)	0	-2	-2	-1	.
Cc1cc(C#N)cc(C)c1Oc1nc(Nc2ccc(C#N)cc2)nc(N)c1Br	.	2	.	.	.
C[C@H]1[C@@H](NC(=O)c2ccc(O)cc2)CC[C@@]23CCCN2C(=O)CCC[C@@H]13	.	-7	.	.	.
CC(=O)c1sc2c(c1OC(=O)c1ccc(Cl)cc1)c(=O)n(-c1ccccc1)c(=S)n2-c1ccccc1	-4	45*	-1	0	10
O=S(=O)([O][Al])OC[C@H]1O[C@@](COS(=O)(=O)[O][Al])(O[C@H]2O[C@H](COS(=O)(=O)[O][Al])[C@@H](OS(=O)(=O)[O][Al])[C@H](OS(=O)(=O)[O][Al])[C@H]2OS(=O)(=O)[O][Al])[C@@H](OS(=O)(=O)[O][Al])[C@@H]1OS(=O)(=O)[O][Al]	.	-1	.	.	.
N#CCCCc1cn(-c2ccc(-c3noc4c3C(=O)N(CC(=O)N3CCOCC3)CC4)cc2)nn1	.	5	.	.	.
Cc1ccc2c(N)c(C#N)sc2n1	-3	0	0	0	.
O=C(N[C@H](Cc1ccccc1)C(=O)N1CCN(Cc2ccccn2)CC1)[C@H]1O[C@@H](n2ccc(=O)[nH]c2=O)[C@H](O)[C@@H]1O	.	-4	0	.	.
COc1ccc(CNC2CCC23CCCCC3)cc1OC (configuration not stated)	.	3	.	.	.
Cn1c(=O)c(NCCO)c2c3c(cccc31)C(=O)c1ccccc1-2	-29	101*	-1	-1	118*	RORg DNA counter=>40
CC(=O)c1ccc(-c2ccc(C(=O)NC3CC(C)(C)NC(C)(C)C3)o2)cc1	0	-7	1	0	.
Cc1ccc(OCCNC(=O)CCc2nc3sc4c(c3c(=O)[nH]2)CCCC4)cc1	-1	20*	7	0	12
Nc1ccn([C@@H]2O[C@H](C(=O)Nc3ccc(Oc4ccccc4)nc3)[C@@H](O)[C@H]2O)c(=O)n1	-1	2	1	0	.
CCN(CC)c1ccc2cc(C=O)c(=O)oc2c1	-44	90*	-7	0	74*	RORg DNA counter=>40
COC(=O)C1=C(C)N(C)C(=NCC2CC2)NC1CCc1ccccc1 (configuration not stated)	.	-3	0	.	.
CCCCOc1ccc(C(=O)n2ccc3ccc(-c4ccc5ccn(Cc6ccc(OC)cc6)c5c4)cc32)cc1	.	35*	.	.	6
O=C(Nc1ccc2oc(-c3ccccc3)nc2c1)c1ccccc1F	-12	-1	-10	-2	.
CC(=O)OCC(=O)[C@@]12OC3(CCCC3)O[C@@H]1CC1C3CCC4=CC(=O)C=C[C@]4(C)[C@@]3(F)[C@@H](O)C[C@@]12C (some centres not stated)	.	1	.	.	.
CCOC(=O)c1ccccc1NC(=O)c1cncc(Br)c1	-2	94*	1	-2	77*	RORg DNA counter=>40
